Laboratory results reported in ChEMBL document CHEMBL4513216, “Probing the Open Global Health Chemical Diversity Library for Multistage-Active Starting Points for Next-Generation Antimalarials” (ACS Infect Dis, 2020).

Assay: Toxicity liver stage against HepG2, at 10uM
Format: cell-based
Parameters: test concentration 10 uM, cell line HepG2-A16-CD81EGFP
Details: human, HepG2-A16-CD81EGFP cells; read-out: INHIBITION
Summary of the method: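 Uninfected HepG2-A16-CD81EGFP cells, 3 × 10^3 per well, 1536-well, plated on prespotted compound at 10 μM final, parasite-free screening media added to match infected plates; puromycin 10 μM positive, DMSO 0.5% negative; run in parallel with 48 h PbLuc assay at 37 °C, 5% CO2; viability by CellTiter-Glo luminescence, normalized to controls.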

CCn1c(SCC(=O)N2CCOCC2)nc2cc(C)[nH]c2c1=O
cytotoxicity at 10 µM: 7.72%

CCn1c(=O)c2cc(S(N)(=O)=O)ccc2n(CC)c1=O
cytotoxicity at 10 µM: -13.4%

CC(C)c1cc2c(s1)NC(c1ccccn1)NC2=O (stereo not given)
cytotoxicity at 10 µM: -0.378%

Fc1cccc(Cl)c1CNCCCOc1ccccn1
cytotoxicity at 10 µM: -3.33%

CCCC(=O)NCCCn1ncc2c(C)cccc21
cytotoxicity at 10 µM: 8.6%

CC(C)CNC(=O)c1nnsc1-c1ccccc1
cytotoxicity at 10 µM: 10.3%

COc1ccc(C2CN(c3cc(C)ncn3)CCN2C(C)=O)cc1 (stereo not given)
cytotoxicity at 10 µM: 0.23%

COCC(=O)N1CC(c2csc(NC(C)=O)n2)C1
cytotoxicity at 10 µM: -8.8%

CC1(C(=O)N2CCOCC2)CN(Cc2cccnc2)CCO1 (stereo not given)
cytotoxicity at 10 µM: -9%

Cc1c(C(=O)N2CCCC(n3nnc4cc(F)ccc43)C2)cnn1C (stereo not given)
cytotoxicity at 10 µM: -18.3%

Cc1ccc(CC(=O)NCC(O)c2cccc(C(F)(F)F)c2)cn1 (stereo not given)
cytotoxicity at 10 µM: -18.6%

Cc1cc(C)n(CC(C)CNC(=O)NCc2ccco2)n1 (stereo not given)
cytotoxicity at 10 µM: -2.58%

CC(C)N(C)C(=O)C1CSCN1S(=O)(=O)c1ccccc1F (stereo not given)
cytotoxicity at 10 µM: 8.65%

CCOCCN1CCN(c2ccc(C#N)cn2)CC1CC (stereo not given)
cytotoxicity at 10 µM: 1.02%

CCn1cnnc1CNS(=O)(=O)N1CCCC1c1ccc(C)o1 (stereo not given)
cytotoxicity at 10 µM: -144%

Cc1ccc(NC(=O)NCC2CCS(=O)(=O)C2)cc1Cl (stereo not given)
cytotoxicity at 10 µM: 6.93%

CCN(CC)c1ccc(CNC(=O)N2CCC(C#N)CC2)cc1
cytotoxicity at 10 µM: -11.4%

COCCS(=O)(=O)NCc1ccc(N(C)C)c(C)c1
cytotoxicity at 10 µM: -8.35%

Cc1nc(C(=O)N(C)CC(F)(F)C(F)(F)F)c2ccccn12
cytotoxicity at 10 µM: 2.56%

CC(C)c1csc(C(=O)N(C)c2ccc(Br)cn2)n1
cytotoxicity at 10 µM: 3.33%

CN1C(=O)CCc2cc(NS(=O)(=O)Cc3cccc(F)c3)ccc21
cytotoxicity at 10 µM: 3.6%

O=C1CC2(CCSC2)C(=O)N1Cc1coc(-c2cccc(F)c2)n1 (stereo not given)
cytotoxicity at 10 µM: -0.237%

COc1cc(C)ccc1OCCC(=O)N1CCC(N2CC=CC2)C1 (stereo not given)
cytotoxicity at 10 µM: 6.99%

Cn1cc(C(=O)N2CCCC2c2ccc3c(c2)OCO3)ccc1=O (stereo not given)
cytotoxicity at 10 µM: -14.8%

CCOCCCC(=O)NCc1ccnc(N2CCN(C)CC2)c1
cytotoxicity at 10 µM: -10.9%

CCN(Cc1ccco1)C(C)c1nc(C(C)(C)C)no1 (stereo not given)
cytotoxicity at 10 µM: 0.623%

CNS(=O)(=O)CC(=O)N1CCCc2cc(Br)ccc21
cytotoxicity at 10 µM: -12.5%

CC(C)(C(=O)NCCCC(N)=O)c1cccc(Br)c1
cytotoxicity at 10 µM: 4.23%

O=C(Nc1cccc(F)c1)C1CCN(Cc2noc(C3CC3)n2)CC1
cytotoxicity at 10 µM: 13.2%

CCn1cc(S(=O)(=O)NCC(OC)c2ccccc2)cn1 (stereo not given)
cytotoxicity at 10 µM: 1.64%

Fc1cccnc1N1CCCC(c2nccs2)C1 (stereo not given)
cytotoxicity at 10 µM: 1.48%

CCc1nccn1C1CCCN(C(=O)c2ccn(C)c(=O)c2)C1 (stereo not given)
cytotoxicity at 10 µM: 17%

CCCS(=O)(=O)N1CCC(NC(=O)c2cc(CC)c(C)s2)CC1
cytotoxicity at 10 µM: -4.61%

Cc1ccc(NC(=O)Cc2c(C)nc3c(c2C)c(=O)[nH]n3C)cc1F
cytotoxicity at 10 µM: 6.87%

CCCN(C1CCc2ccccc2C1)S(C)(=O)=O (stereo not given)
cytotoxicity at 10 µM: 0.595%

NC(=O)COc1cccc(C(=O)NCc2ccc(Cl)s2)c1
cytotoxicity at 10 µM: -0.935%

N#Cc1cccc(OCCN2CCCC2C(=O)NCC(F)(F)F)c1 (stereo not given)
cytotoxicity at 10 µM: -5.88%

Cc1cc(=O)n(C)cc1NC(=O)CC1CCC1
cytotoxicity at 10 µM: -9.64%

CN(C(=O)CN1CCCC1c1cnn(C)c1)C(C)(C)C#N (stereo not given)
cytotoxicity at 10 µM: -1.37%

Cc1cccnc1CNC(=O)NC(C)Cc1c(C)nn(C)c1C (stereo not given)
cytotoxicity at 10 µM: 3.92%

CCOCC(=O)N1CC(=O)Nc2cc(Br)ccc21
cytotoxicity at 10 µM: 8.09%

CCSc1ccc(C(C)NC(=O)CCS(C)(=O)=O)cc1 (stereo not given)
cytotoxicity at 10 µM: 2.18%

CC(C)N(Cc1cccnc1)C(=O)CSc1ccc(C#N)cc1
cytotoxicity at 10 µM: 3.18%

O=C(NCc1cccnc1N1CCCCC1)c1ccc2cc[nH]c2c1
cytotoxicity at 10 µM: 4.1%

CCc1cc(C(=O)N2CCc3c(ncn3CCc3ccccc3)C2)[nH]n1
cytotoxicity at 10 µM: -3.64%

CC(Nc1ccc(CCN2CCOCC2)cc1)C(=O)N(C)CCC#N (stereo not given)
cytotoxicity at 10 µM: -8.93%

O=S(=O)(CC1CCOCC1)NCc1ccnc(O)c1
cytotoxicity at 10 µM: -5.47%

CCOC(C)c1noc(CN(C)C(=O)c2cc3ccccn3c2)n1 (stereo not given)
cytotoxicity at 10 µM: 7.17%

CS(=O)(=O)NCC(=O)NC1CCc2nccn2C1 (stereo not given)
cytotoxicity at 10 µM: 16.2%

Cn1cccc1C1CCCN1C(=O)NCCCn1cccn1 (stereo not given)
cytotoxicity at 10 µM: 19.2%

COCC(C)NCc1ccc2[nH]c(C)c(C)c2c1 (stereo not given)
cytotoxicity at 10 µM: -3.06%

O=C(c1ccc2nccnc2c1)N1C[C@@H](CN2CCCC2)[C@@H](CO)C1
cytotoxicity at 10 µM: 4.23%

CSc1ccccc1C(=O)N(C)C1CCCN(CCc2ccccc2)C1 (stereo not given)
cytotoxicity at 10 µM: -8.52%

Cc1cccc(C(C(=O)N(C)Cc2cc(C)no2)N(C)C)c1 (stereo not given)
cytotoxicity at 10 µM: 4.94%

CCn1cc(CN2CCC3(CC2)c2ccccc2CC3O)cn1 (stereo not given)
cytotoxicity at 10 µM: 5.54%

O=C(CSCC1CC1)N1CCCC(c2nccn2Cc2cccnc2)C1 (stereo not given)
cytotoxicity at 10 µM: 3.86%

Cc1ccc(N2CCN(C(=O)CCc3ccc(O)cc3)CC2=O)cc1
cytotoxicity at 10 µM: -2.36%

COc1cc(N2CCCC(c3nccn3Cc3cccnc3)C2)ncn1 (stereo not given)
cytotoxicity at 10 µM: -1.86%

Cc1[nH]ccc1C(=O)N1CCCC(c2ccc(C(=O)O)cc2)C1 (stereo not given)
cytotoxicity at 10 µM: -0.591%

CC(C)C[C@H](NCc1cc(O)c2cccc(F)c2n1)C(N)=O
cytotoxicity at 10 µM: 5.71%

O=C(CSCC1CC1)N1CCCC(c2nccn2Cc2ccccn2)C1 (stereo not given)
cytotoxicity at 10 µM: 1.34%

O=C1NCC2(CCCN(c3ncnc4c3CCC4)CC2)O1 (stereo not given)
cytotoxicity at 10 µM: -0.718%

O=C(C1CC(=O)N(c2ccccc2)C1)N1CCC2(CC1)OCCO2 (stereo not given)
cytotoxicity at 10 µM: 1.87%

CCCS(=O)(=O)N1CCCC(c2cccc(C(=O)O)c2)C1 (stereo not given)
cytotoxicity at 10 µM: 6.09%

CNc1cncc(C2CCCN2Cc2c[nH]cn2)n1 (stereo not given)
cytotoxicity at 10 µM: 0.192%

CC(=O)N(Cc1ncc(C(C)C)o1)C1CCN(Cc2cc(C)on2)C1 (stereo not given)
cytotoxicity at 10 µM: -6.78%

Cc1cnn(CCNCc2nnc(Cc3ccccc3)o2)c1
cytotoxicity at 10 µM: -8.63%

CC(C(=O)NCCOc1ccccc1)n1cncn1 (stereo not given)
cytotoxicity at 10 µM: -6.85%

COCCCN1CCCC1c1noc(C2CC2)n1 (stereo not given)
cytotoxicity at 10 µM: -11.5%

CNC(=O)COc1ccc(CNCc2c(C)nn(C)c2N(C)C)cc1
cytotoxicity at 10 µM: -5.92%

OC(CNCCn1cccn1)c1ccc(C(F)(F)F)cc1 (stereo not given)
cytotoxicity at 10 µM: -5.4%

Cc1nn(C)c(C)c1C1CCCN1C(=O)c1cnccn1 (stereo not given)
cytotoxicity at 10 µM: -15.7%

Cc1cnn(CCNCCCOc2ccccc2)c1
cytotoxicity at 10 µM: -11.8%

COc1ccc(C(=O)NS(=O)(=O)c2ccc(C#N)cc2C(F)(F)F)cc1
cytotoxicity at 10 µM: -10.5%

CC(C(=O)NCc1ccnc(N2CCN(C)CC2)c1)n1cccn1 (stereo not given)
cytotoxicity at 10 µM: -10.2%

O=C(NCc1cc[nH]n1)NCC(O)c1ccc(F)cc1F (stereo not given)
cytotoxicity at 10 µM: 1.78%

CC(=O)N1CCCN(C(=O)NCCc2cc(Cl)cc(Cl)c2)CC1
cytotoxicity at 10 µM: 4.55%

Cc1ccc(N2CCCC(NCC(=O)Nc3cc(C)no3)C2)nn1 (stereo not given)
cytotoxicity at 10 µM: 3.61%

CCNC(c1cccnc1)c1cc(C)cc(C)c1 (stereo not given)
cytotoxicity at 10 µM: 2.77%

O=C(CCc1ccccc1)N1CCC(N2CCNC2=O)CC1
cytotoxicity at 10 µM: 5.49%

CC(C)c1ccsc1C(=O)N1CCCN(Cc2cscn2)CC1
cytotoxicity at 10 µM: 4.07%

CCN(CC)C(=O)C1CCC2(CCNCC2)CO1 (stereo not given)
cytotoxicity at 10 µM: -146%

O=C(NCC1CCOCC1)[C@@H]1C[C@@H]2CCN(Cc3ccco3)C[C@H]2O1
cytotoxicity at 10 µM: -8.09%

CCCNCc1cn(C)nc1-c1cccnc1
cytotoxicity at 10 µM: 6.36%

Cc1cnc(N2CC[C@H]3[C@@H]2CCC(=O)N3c2ccccc2)nc1
cytotoxicity at 10 µM: 4.15%
